Reference: ChEMBL document CHEMBL1275346, “Halogenation of 4-hydroxy/amino-3-methoxyphenyl acetamide TRPV1 agonists showed enhanced antagonism to capsaicin” (Bioorg Med Chem, 2010)

Key:
[1] = target: Transient receptor potential cation channel subfamily V member 1 (Rattus norvegicus) (UniProt O35433); test: Agonist activity at rat TRPV1 expressed in CHO cells assessed as increase of capsaicin-induced calcium uptake relative to capsaicin; format: functional, cell-based
Procedure, shortened: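 ⁴⁵Ca²⁺ uptake in CHO cells heterologously expressing rat TRPV1. Agonist efficacy is given as % of the maximal calcium uptake induced by 300 nM capsaicin. Mean ± SEM from three or more experiments.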

[2] = target: Transient receptor potential cation channel subfamily V member 1 (Rattus norvegicus) (UniProt O35433); test: Partial antagonist activity at rat TRPV1 expressed in CHO cells assessed as inhibition of capsaicin-induced calcium uptake; format: functional, cell-based; conditions: concentration not given here
Procedure, shortened: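 ⁴⁵Ca²⁺ uptake antagonism assay in CHO cells heterologously expressing rat TRPV1. The value is the extent of partial antagonism of capsaicin-induced uptake. Mean ± SEM from three or more experiments.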

[3] = target: T1, Transient receptor potential cation channel subfamily V member 1 (Rattus norvegicus, UniProt O35433); test: Displacement of [3H]RTX from rat TRPV1 expressed in CHO cells; format: cell-based
T1 sequence (O35433 whole entry): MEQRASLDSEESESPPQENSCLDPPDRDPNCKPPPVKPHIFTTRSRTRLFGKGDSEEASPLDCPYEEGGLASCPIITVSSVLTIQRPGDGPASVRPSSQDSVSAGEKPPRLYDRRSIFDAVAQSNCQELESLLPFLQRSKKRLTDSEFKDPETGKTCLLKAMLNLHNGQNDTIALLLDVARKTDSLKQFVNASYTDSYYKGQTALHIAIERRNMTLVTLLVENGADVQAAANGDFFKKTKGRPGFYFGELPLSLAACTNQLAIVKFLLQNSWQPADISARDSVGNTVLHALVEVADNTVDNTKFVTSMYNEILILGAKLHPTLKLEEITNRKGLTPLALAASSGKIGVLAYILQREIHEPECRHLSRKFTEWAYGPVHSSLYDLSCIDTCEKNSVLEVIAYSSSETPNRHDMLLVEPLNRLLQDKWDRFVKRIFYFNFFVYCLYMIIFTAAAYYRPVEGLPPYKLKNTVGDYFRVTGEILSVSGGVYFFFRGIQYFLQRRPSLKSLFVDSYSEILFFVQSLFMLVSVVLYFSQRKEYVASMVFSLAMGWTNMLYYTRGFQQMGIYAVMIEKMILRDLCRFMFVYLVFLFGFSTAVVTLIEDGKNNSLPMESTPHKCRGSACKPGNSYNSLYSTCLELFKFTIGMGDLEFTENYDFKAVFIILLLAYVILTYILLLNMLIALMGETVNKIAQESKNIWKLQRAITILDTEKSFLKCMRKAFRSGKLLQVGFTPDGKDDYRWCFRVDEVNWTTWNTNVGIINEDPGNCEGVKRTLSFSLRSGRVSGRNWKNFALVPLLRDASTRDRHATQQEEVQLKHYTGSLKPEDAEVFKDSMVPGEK
Procedure, shortened: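 Binding competition against [³H]RTX on rat TRPV1 heterologously expressed in CHO cells. Mean ± SEM from three or more experiments.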

[4] = target: T1, Transient receptor potential cation channel subfamily V member 1; test: Agonist activity at rat TRPV1 expressed in CHO cells assessed as increase of capsaicin-induced calcium uptake; format: functional, cell-based
Procedure, shortened: (§1)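 Functional ⁴⁵Ca²⁺ uptake assay in CHO cells heterologously expressing rat TRPV1. Values are mean ± SEM from three or more experiments.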

[5] = target: T1, Transient receptor potential cation channel subfamily V member 1; test: Antagonist activity at rat TRPV1 expressed in CHO cells assessed as inhibition of capsaicin-induced calcium uptake; format: functional, cell-based; procedure, shortened: as §1

Transient receptor potential cation channel subfamily V member 1 (Rattus norvegicus), sequence (O35433 whole entry): as above

With `CC(C)(C)C(=O)OCC(CNC(=O)Cc1ccc(N)c(Br)c1)Cc1ccc(C(C)(C)C)cc1` (stereo not given) the Activity [1] was 59%, the inhibition [2] was 27% and the Ki [3] was 57 nM.
In the case of `COc1cc(CC(=O)NCc2ccc(C(C)(C)C)cc2)c(Cl)cc1O`, the EC50 ([4]; read-out: EC50) is reported as 135 nM, the Ki ([5]; cho) is reported as “Not Active” and the Ki [3] is reported as 486 nM.
`COc1cc(CC(=O)NCC(COC(=O)C(C)(C)C)Cc2ccc(C(C)(C)C)cc2)c(Br)cc1OC(C)=O` (stereo not given) showed an Activity [1] of 22%, an inhibition [2] of 63% and a Ki [3] of 34.9 nM.
Compound `COc1cc(CC(=O)NCc2ccc(C(C)(C)C)cc2)c(Br)cc1O` has an Activity [1] of 37%, an inhibition [2] of 42% and a Ki [3] of 364 nM.
For `COc1cc(CC(=O)NCC(COC(=O)C(C)(C)C)Cc2ccc(C(C)(C)C)cc2)ccc1NS(C)(=O)=O` (stereo not given), the Activity [1] was 72%, the inhibition [2] was 15% and the Ki [3] was 84.5 nM.
`COc1cc(CC(=O)NCC(COC(=O)C(C)(C)C)Cc2ccc(C(C)(C)C)cc2)cc(Br)c1O` (stereo not given) was tested, and the EC50 ([4]; cho) was “Not Active”, the Ki ([5]; read-out: Ki) was 8.77 nM and the Ki [3] was 9.4 nM.
`COc1cc(CC(=O)NCC(COC(=O)C(C)(C)C)Cc2ccc(C)c(C)c2)c(I)cc1O` (stereo not given) gave an Activity [1] of 23%, an inhibition [2] of 53% and a Ki [3] of 116 nM.
In the case of `CC(C)(C)C(=O)OCC(CNC(=O)Cc1cc(Cl)c(N)c(Cl)c1)Cc1ccc(C(C)(C)C)cc1` (stereo not given), the EC50 ([4]; cho) is reported as “Not Active”, the Ki ([5]; read-out: Ki) is reported as 3.96 nM and the Ki [3] is reported as 9.43 nM.
`COc1cc(CC(=O)NCc2ccc(C(C)(C)C)cc2)c(I)cc1OC(C)=O` was tested, and the Activity [1] was 8%, the inhibition [2] was 85% and the Ki [3] was 378 nM.
In the case of `COc1cc(CC(=O)NCC(COC(=O)C(C)(C)C)Cc2ccc(C(C)(C)C)cc2)cc(Br)c1OC(C)=O` (stereo not given), the EC50 ([4]; cho) is reported as “Not Active”, the Ki ([5]; read-out: Ki) is reported as 72 nM and the Ki [3] is reported as 13.6 nM.
`CC(C)(C)C(=O)OCC(CNC(=O)Cc1cc(Br)c(N)c(Br)c1)Cc1ccc(C(C)(C)C)cc1` (stereo not given) was tested, and the EC50 ([4]; cho) was “Not Active”, the Ki ([5]; read-out: Ki) was 4.3 nM and the Ki [3] was 11.3 nM.
`COc1cc(CC(=O)NCC(COC(=O)C(C)(C)C)Cc2ccc(C)c(C)c2)cc(I)c1OC(C)=O` (stereo not given) showed an Activity [1] of 12%, an inhibition [2] of 59% and a Ki [3] of 4530 nM.
`COc1cc(CC(=O)NCc2ccc(C(C)(C)C)cc2)cc(Cl)c1OC(C)=O` was tested, and the Activity [1] was 22%, the Ki ([5]; read-out: Ki) was 570 nM and the Ki [3] was 205 nM.
In the case of `COc1cc(CC(=O)NCC(COC(=O)C(C)(C)C)Cc2ccc(C(C)(C)C)cc2)c(I)cc1OC(C)=O` (stereo not given), the EC50 ([4]; cho) is reported as “Not Active”, the Ki ([5]; read-out: Ki) is reported as 53 nM and the Ki [3] is reported as 19.5 nM.
`COc1cc(CC(=O)NCC(COC(=O)C(C)(C)C)Cc2ccc(C(C)(C)C)cc2)c(Cl)cc1OC(C)=O` (stereo not given) was tested, and the Activity [1] was 53%, the inhibition [2] was 36% and the Ki [3] was 25.1 nM.
For `COc1cc(CC(=O)NCC(COC(=O)C(C)(C)C)Cc2ccc(C(C)(C)C)cc2)ccc1N` (stereo not given), the EC50 ([4]; read-out: EC50) was 22.9 nM, the Ki ([5]; cho) was “Not Active” and the Ki [3] was 108 nM.
For `COc1cc(CC(=O)NCC(COC(=O)C(C)(C)C)Cc2ccc(C(C)(C)C)cc2)cc(Cl)c1OC(C)=O` (stereo not given), the Activity [1] was 28%, the inhibition [2] was 58% and the Ki [3] was 21 nM.
For `CC(C)(C)C(=O)OCC(CNC(=O)Cc1cc(Cl)c(O)c(Cl)c1)Cc1ccc(C(C)(C)C)cc1` (stereo not given), the EC50 ([4]; cho) was “Not Active”, the Ki ([5]; read-out: Ki) was 4.26 nM and the Ki [3] was 9.3 nM.
`COc1cc(CC(=O)NCC(COC(=O)C(C)(C)C)Cc2ccc(C(C)(C)C)cc2)cc(Cl)c1O` (stereo not given) showed an Activity [1] of 25%, an inhibition [2] of 76% and a Ki [3] of 31 nM.
In the case of `CC(C)(C)C(=O)OCC(CNC(=O)Cc1cc(Br)cc(Br)c1)Cc1ccc(C(C)(C)C)cc1` (stereo not given), the EC50 ([4]; cho) is reported as “Not Active”, the Ki ([5]; read-out: Ki) is reported as 108 nM and the Ki [3] is reported as 210 nM.
For `COc1cc(CC(=O)NCC(COC(=O)C(C)(C)C)Cc2ccc(C(C)(C)C)cc2)cc(Br)c1N` (stereo not given), the EC50 ([4]; cho) was “Not Active”, the Ki ([5]; read-out: Ki) was 3.4 nM and the Ki [3] was 79.1 nM.
Compound `COc1cc(CC(=O)NCC(COC(=O)C(C)(C)C)Cc2ccc(C(C)(C)C)cc2)c(Br)cc1O` (stereo not given) has an Activity [1] of 21%, an inhibition [2] of 76% and a Ki [3] of 25.3 nM.
In the case of `COc1cc(CC(=O)NCc2ccc(C(C)(C)C)cc2)cc(Br)c1OC(C)=O`, the Activity [1] is reported as 9%, the inhibition [2] is reported as 89% and the Ki [3] is reported as 166 nM.
`COc1cc(CC(=O)NCc2ccc(C(C)(C)C)cc2)cc(Cl)c1O` gave an Activity [1] of 25%, an inhibition [2] of 66% and a Ki [3] of 164 nM.
In the case of `COc1cc(CC(=O)NCC(COC(=O)C(C)(C)C)Cc2ccc(C)c(C)c2)cc(I)c1O` (stereo not given), the Activity [1] is reported as 6%, the Ki ([5]; read-out: Ki) is reported as 225 nM and the Ki [3] is reported as 1630 nM.
`COc1cc(CC(=O)NCC(COC(=O)C(C)(C)C)Cc2ccc(C(C)(C)C)cc2)c(Br)cc1NS(C)(=O)=O` (stereo not given) was tested, and the Activity [1] was 14%, the inhibition [2] was 64% and the Ki [3] was 42.9 nM.
`COc1cc(CC(=O)NCC(COC(=O)C(C)(C)C)Cc2ccc(C(C)(C)C)cc2)ccc1O` (stereo not given) was tested, and the EC50 ([4]; read-out: EC50) was 4.08 nM, the Ki ([5]; cho) was “Not Active” and the Ki [3] was 13.1 nM.
Compound `COc1cc(CC(=O)NCc2ccc(C(C)(C)C)cc2)c(I)cc1O` has an Activity [1] of 17%, an inhibition [2] of 55% and a Ki [3] of 850 nM.
Work on `CC(C)(C)C(=O)OCC(CNC(=O)Cc1ccc(N)c(Cl)c1)Cc1ccc(C(C)(C)C)cc1` (stereo not given) yielded an Activity [1] of 85%, an inhibition [2] of 24% and a Ki [3] of 790 nM.
Work on `COc1cc(CC(=O)NCc2ccc(C(C)(C)C)cc2)cc(Br)c1O` yielded an Activity [1] of 11%, a Ki ([5]; read-out: Ki) of 168 nM and a Ki [3] of 91 nM.
In the case of `CCCCCCCCC(=O)NCc1cc(OC)c(O)cc1I`, the EC50 ([4]; cho) is reported as “Not Active”.
With `COc1cc(CC(=O)NCC(COC(=O)C(C)(C)C)Cc2ccc(C(C)(C)C)cc2)cc(I)c1OC(C)=O` (stereo not given) the EC50 ([4]; cho) was “Not Active”, the Ki ([5]; read-out: Ki) was 19.1 nM and the Ki [3] was 20.3 nM.
With `COc1cc(CC(=O)NCC(COC(=O)C(C)(C)C)Cc2ccc(C(C)(C)C)cc2)cc(Cl)c1N` (stereo not given) the EC50 ([4]; cho) was “Not Active”, the Ki ([5]; read-out: Ki) was 4.09 nM and the Ki [3] was 33.5 nM.
With `COc1cc(CC(=O)NCC(COC(=O)C(C)(C)C)Cc2ccc(C(C)(C)C)cc2)c(Cl)cc1O` (stereo not given) the Activity [1] was 61%, the inhibition [2] was 39% and the Ki [3] was 37.6 nM.
For `COc1cc(CC(=O)NCc2ccc(C(C)(C)C)cc2)ccc1O`, the EC50 ([4]; read-out: EC50) was 82 nM, the Ki ([5]; cho) was “Not Active” and the Ki [3] was 667 nM.
For `COc1cc(CC(=O)NCC(COC(=O)C(C)(C)C)Cc2ccc(C(C)(C)C)cc2)cc(I)c1O` (stereo not given), the EC50 ([4]; cho) was “Not Active”, the Ki ([5]; read-out: Ki) was 2.8 nM and the Ki [3] was 22 nM.
Work on `COc1cc(CC(=O)NCC(COC(=O)C(C)(C)C)Cc2ccc(C)c(C)c2)cc(Br)c1O` (stereo not given) yielded an Activity [1] of 43%, an inhibition [2] of 62% and a Ki [3] of 56.4 nM.
In the case of `COc1cc(CC(=O)NCc2ccc(C(C)(C)C)cc2)cc(I)c1O`, the EC50 ([4]; cho) is reported as “Not Active”, the Ki ([5]; read-out: Ki) is reported as 17.2 nM and the Ki [3] is reported as 89 nM.
In the case of `COc1cc(CC(=O)NCC(COC(=O)C(C)(C)C)Cc2ccc(C(C)(C)C)cc2)c(I)cc1O` (stereo not given), the EC50 ([4]; cho) is reported as “Not Active”, the Ki ([5]; read-out: Ki) is reported as 13.5 nM and the Ki [3] is reported as 20.9 nM.
`COc1cc(CC(=O)NCc2ccc(C(C)(C)C)cc2)c(Br)cc1OC(C)=O` gave an Activity [1] of 60%, an inhibition [2] of 59% and a Ki [3] of 393 nM.
`CC(C)(C)C(=O)OCC(CNC(=O)Cc1ccc(O)c(Br)c1)Cc1ccc(C(C)(C)C)cc1` (stereo not given) was tested, and the Activity [1] was 72%, the inhibition [2] was 38% and the Ki [3] was 25.1 nM.
For `COc1cc(CC(=O)NCc2ccc(C(C)(C)C)cc2)c(Cl)cc1OC(C)=O`, the Activity [1] was 83%, the inhibition [2] was 62% and the Ki [3] was 388 nM.
In the case of `COc1cc(CC(=O)NCc2ccc(C(C)(C)C)cc2)cc(I)c1OC(C)=O`, the EC50 ([4]; cho) is reported as “Not Active”, the Ki ([5]; read-out: Ki) is reported as 47.9 nM and the Ki [3] is reported as 94 nM.
With `CC(C)(C)C(=O)OCC(CNC(=O)Cc1cc(Br)c(O)c(Br)c1)Cc1ccc(C(C)(C)C)cc1` (stereo not given) the EC50 ([4]; cho) was “Not Active”, the Ki ([5]; read-out: Ki) was 10.7 nM and the Ki [3] was 20.2 nM.
